Legend:
[1] = Potentiation of paclitaxel-mediated cytotoxicity against human KBVIN cells assessed as cell viability at 10 uM after 72 hrs by SRB method relative to control; assay type: functional; settings: read-out: Activity
KB = assay: Potentiation of paclitaxel-mediated cytotoxicity against human KB cells assessed as cell viability at 10 uM after 72 hrs by SRB method relative to control; assay type: functional; settings: read-out: Activity
[2] = Cytotoxicity against human KBVIN cells assessed as cell viability at 10 uM after 72 hrs by SRB method relative to control; assay type: cell-based; settings: read-out: Activity
[3] = Cytotoxicity against human KB cells assessed as cell viability at 10 uM after 72 hrs by SRB method relative to control; assay type: cell-based; settings: read-out: Activity
[4] = Cytotoxicity against human KB cells assessed as cell viability at 10 ug/ml; assay type: cell-based; settings: read-out: Activity
[5] = Cytotoxicity against human KBVIN cells assessed as cell viability at 10 ug/ml; assay type: cell-based; settings: read-out: Activity
[6] = Cytotoxicity against human A549 cells assessed as cell viability at 10 ug/ml; assay type: cell-based; settings: read-out: Activity
[7] = Cytotoxicity against human DU145 cells assessed as cell viability at 10 ug/ml; assay type: cell-based, DU-145; settings: read-out: Activity
[8] = biological target: Multidrug resistance-associated protein 1 (Homo sapiens, UniProt P33527); assay: Inhibition of MRP-mediated Fluo3 efflux in human KBVIN cells at 10 uM incubated for 1 hr prior to Fluo3-addition measured after 2 hrs by fluorescence microscopic analysis; assay type: cell-based
Chain of Multidrug resistance-associated protein 1 (P33527 whole entry): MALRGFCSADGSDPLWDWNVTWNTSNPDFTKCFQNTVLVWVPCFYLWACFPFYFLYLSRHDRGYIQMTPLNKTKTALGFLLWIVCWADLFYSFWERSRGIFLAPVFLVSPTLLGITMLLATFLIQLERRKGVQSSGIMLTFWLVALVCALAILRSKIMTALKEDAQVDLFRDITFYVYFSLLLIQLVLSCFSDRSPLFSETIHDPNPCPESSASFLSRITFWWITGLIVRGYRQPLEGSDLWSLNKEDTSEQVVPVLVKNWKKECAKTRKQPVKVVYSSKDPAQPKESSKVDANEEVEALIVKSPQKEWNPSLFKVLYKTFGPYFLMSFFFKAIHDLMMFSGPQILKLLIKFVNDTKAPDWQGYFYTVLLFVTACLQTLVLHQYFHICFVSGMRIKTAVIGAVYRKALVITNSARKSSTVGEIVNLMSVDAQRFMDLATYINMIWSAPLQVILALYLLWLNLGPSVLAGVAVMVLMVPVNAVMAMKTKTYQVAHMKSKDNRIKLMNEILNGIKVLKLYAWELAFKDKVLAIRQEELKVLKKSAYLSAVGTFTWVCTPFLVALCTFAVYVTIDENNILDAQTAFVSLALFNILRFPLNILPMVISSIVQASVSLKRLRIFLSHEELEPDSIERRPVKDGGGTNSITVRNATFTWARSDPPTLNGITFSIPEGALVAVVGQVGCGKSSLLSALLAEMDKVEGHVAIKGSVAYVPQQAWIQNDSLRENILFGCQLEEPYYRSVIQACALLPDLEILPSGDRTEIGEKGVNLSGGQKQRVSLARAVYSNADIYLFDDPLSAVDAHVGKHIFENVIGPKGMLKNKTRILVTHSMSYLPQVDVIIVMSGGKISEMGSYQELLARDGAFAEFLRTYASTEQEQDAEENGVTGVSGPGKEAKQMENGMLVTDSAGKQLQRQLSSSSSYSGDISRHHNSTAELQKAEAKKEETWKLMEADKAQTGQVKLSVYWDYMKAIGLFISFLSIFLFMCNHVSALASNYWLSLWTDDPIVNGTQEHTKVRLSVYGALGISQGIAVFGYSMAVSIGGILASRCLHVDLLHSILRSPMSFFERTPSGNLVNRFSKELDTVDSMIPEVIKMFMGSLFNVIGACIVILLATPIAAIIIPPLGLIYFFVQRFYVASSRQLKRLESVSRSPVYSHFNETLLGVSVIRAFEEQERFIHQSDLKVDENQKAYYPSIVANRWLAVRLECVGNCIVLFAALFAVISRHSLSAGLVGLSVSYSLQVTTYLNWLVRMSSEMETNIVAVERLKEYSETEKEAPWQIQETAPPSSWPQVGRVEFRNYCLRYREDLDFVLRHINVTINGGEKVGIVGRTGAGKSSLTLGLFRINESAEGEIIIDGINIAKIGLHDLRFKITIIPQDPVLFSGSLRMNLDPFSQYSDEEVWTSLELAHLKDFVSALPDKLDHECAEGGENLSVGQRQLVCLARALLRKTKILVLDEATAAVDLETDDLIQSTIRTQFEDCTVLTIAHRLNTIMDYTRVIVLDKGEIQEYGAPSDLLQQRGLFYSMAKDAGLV
Outline: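 KB or KBvin cells pretreated 1 h with compound or DMSO, then Fluo-3 AM (fluorogenic MRP substrate) added for 2 h; intracellular Fluo-3 retention judged by fluorescence microscopy.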

[9] = Potentiation of vincristine-mediated cytotoxicity against human KBVIN cells assessed as reduction in vincristine IC50 at 10 uM after 72 hrs by SRB method relative to verapamil; assay type: functional
Outline: (§1)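 IC50 of paclitaxel, vincristine or doxorubicin measured in KBvin cells with and without 10 μM compound; reversal fold = IC50 (drug alone)/IC50 (drug + compound); mean ± SD of three independent experiments; verapamil as reference.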

[10] = Potentiation of doxorubicin-mediated cytotoxicity against human KBVIN cells assessed as reduction in doxorubicin IC50 at 10 uM after 72 hrs by SRB method relative to control; assay type: functional; outline: as §1
[11] = Potentiation of vincristine-mediated cytotoxicity against human KBVIN cells assessed as reduction in vincristine IC50 at 10 uM after 72 hrs by SRB method relative to control; assay type: functional; outline: as §1
[12] = Potentiation of paclitaxel-mediated cytotoxicity against human KBVIN cells assessed as reduction in paclitaxel IC50 at 10 uM after 72 hrs by SRB method relative to control; assay type: functional; outline: as §1
KBVIN = settings: Homo sapiens

| Compound | viability at 10 µM [1] | viability at 10 µM (KB) | viability at 72 h, 10 µM [2] | viability at 72 h, 10 µM [3] | viability at 10 ug/ml [4] | viability at 10 ug/ml [5] | viability at 10 ug/ml [6] | viability at 10 ug/ml [7] | inhibition (INH) [8] | fold change (FC) [9] | fold change (FC) [10] | fold change (FC) [11] | fold change (FC) [12] | Flu intensity (KBVIN) |
| --- | --- | --- | --- | --- | --- | --- | --- | --- | --- | --- | --- | --- | --- | --- |
| COc1cc(C(O)CO)cc(OC)c1OC (stereo not given) | 99% | 96.8% | 92.4% | 101% | > 80% | > 80% | > 80% | > 80% | – | – | – | – | – | – |
| COc1cc(C(=O)OCC(OC(=O)c2cc(OC)c(OC)c(OC)c2)c2cc(OC)c(OC)c(OC)c2I)cc(OC)c1OC (stereo not given) | 0% | 73.7% | 87.1% | 84.2% | 75.4% | 47% | 56.2% | 46.6% | Not Active | 340 | 156 | 2285 | 141 | 456 |
| COc1cc(C(O)CO)c(I)c(OC)c1OC (stereo not given) | 91.8% | 97% | 90% | 95.1% | > 80% | > 80% | > 80% | > 80% | – | – | – | – | – | – |
| C/C=C/C(=O)OCC(OC(=O)CCCCCCCCCCC)c1cc(OC)c(OC)c(OC)c1 (stereo not given) | 44% | 83.9% | 79.9% | 91.1% | 76.2% | 41.1% | 51.1% | 41.9% | – | – | – | – | – | – |
| COc1cc(C(=O)OCC(O)c2cc(OC)c(OC)c(OC)c2I)cc(OC)c1OC (stereo not given) | 0% | 75.7% | 83.3% | 77% | > 80% | > 80% | > 80% | > 80% | – | – | 51 | 798 | 164 | 226 |
| COc1ccc(/C=C/C(=O)OCC(OC(=O)/C=C/c2ccccc2)c2cc(OC)c(OC)c(OC)c2I)cc1OC (stereo not given) | 0% | 76.5% | 95.3% | 85.9% | > 80% | > 80% | > 80% | > 80% | – | – | 23 | 620 | 166 | 414 |
| COc1cc(C(=O)OCC(O[Si](C)(C)C(C)(C)C)c2cc(OC)c(OC)c(OC)c2I)cc(OC)c1OC (stereo not given) | 19.6% | 58% | 41% | 64.2% | 26.1% | 36.7% | 37% | 0% | – | – | – | – | – | – |
| COc1cc(C(COC(C)=O)OC(C)=O)cc(OC)c1OC (stereo not given) | 92% | 96% | 91.5% | 98% | > 80% | > 80% | > 80% | > 80% | – | – | – | – | – | – |
| COc1ccc(CCN(C)CCCC(C#N)(c2ccc(OC)c(OC)c2)C(C)C)cc1OC (stereo not given) [VERAPAMIL] | – | – | – | – | – | – | – | – | – | – | 6 | 97 | 72 | – |
| C/C=C/C=C/C(=O)OCC(OC(=O)/C=C/C=C/C)c1cc(OC)c(OC)c(OC)c1 (stereo not given) | 31.3% | 76.8% | 81.5% | 91.2% | 74.7% | 50.1% | 49.6% | 40.8% | – | – | – | – | – | – |
| COc1cc(C(=O)OCC(O[Si](C)(C)C(C)(C)C)c2cc(OC)c(OC)c(OC)c2)cc(OC)c1OC (stereo not given) | 12.3% | 70.3% | 74.3% | 83.9% | > 80% | > 80% | > 80% | > 80% | Active | – | 79 | 1684 | 216 | 184 |
| COc1cc(C(O)COC(=O)C2CCCCC2)cc(OC)c1OC (stereo not given) | 103% | 96.7% | 110% | 98.9% | > 80% | > 80% | > 80% | > 80% | – | – | – | – | – | – |

— ChEMBL document CHEMBL2203070, “1-(3,4,5-Trimethoxyphenyl)ethane-1,2-diyl esters, a novel compound class with potent chemoreversal activity” (Bioorg Med Chem Lett, 2012)
